Reference: ChEMBL document CHEMBL1149120, “Discovery of potent inhibitors of dihydroneopterin aldolase using CrystaLEAD high-throughput X-ray crystallographic screening and structure-directed lead optimization” (J Med Chem, 2004)

Assay: Inhibition of Staphylococcus aureus 7,8-dihydroneopterin aldolase
How it was run: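 DHNA expressed in E. coli BL21(DE3) and purified by DEAE, Q-Sepharose and S300 chromatography; 50 nM enzyme with 4 µM 7,8-dihydroneopterin in 20 mM HEPES pH 7.4, 150 mM NaCl, ambient temperature (~29 °C). IC50 is the concentration halving the initial rate.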

Structure (SMILES)	IC50 [nM]
Cn1c(N)nc(-c2ccccc2)c(Br)c1=O	38000
Nc1nc(O)c2nn(-c3cccc(C(=O)NCc4ccc(-c5ccccc5)cc4)c3)nc2n1	25000
Nc1nc(O)c2nn(-c3cccc(C(=O)NCC4(O)CCCCC4)c3)nc2n1	740
Nc1nc(O)c2nn(-c3cccc(C(=O)NC[C@@H]4CCCCC[C@H]4O)c3)nc2n1	350
NC1=NC(=O)C2N=C(S)N=C2N1 (configuration not stated)	1000
Nc1nc(O)c2cc(N(C=O)Cc3ccc(Cl)c(Cl)c3)ccc2n1	600
Nc1nc(O)c2nn(-c3cccc(C(=O)NC[C@H]4CCCC[C@@H]4O)c3)nc2n1	320
Nc1nc(O)c2nn(-c3cccc(C(=O)NCc4ccc(Oc5ccccc5)cc4)c3)nc2n1	22000
CCC(CO)(CO)CNC(=O)c1cccc(-n2nc3nc(N)nc(O)c3n2)c1	950
Nc1nc(O)c2nn(-c3cccc(C(=O)NC[C@H]4CCCC[C@H]4O)c3)nc2n1	410
Nc1nc(O)c2nn(-c3cccc(C(=O)NCCCO)c3)nc2n1	2300
Nc1nc(O)c2nn(-c3cccc(C(=O)NCc4cc(C(F)(F)F)cc(C(F)(F)F)c4)c3)nc2n1	1000
Nc1nc(O)c2nn(-c3cccc(C(=O)NCc4ccc5c(c4)OCO5)c3)nc2n1	310
Cc1nc(N)nc(O)c1N(Cc1ccc(Cl)c(Cl)c1)N=O	1300
Nc1nc(O)c2nn(-c3cccc(C(=O)NCCCCO)c3)nc2n1	2000
CC(C)(CO)CNC(=O)c1cccc(-n2nc3nc(N)nc(O)c3n2)c1	730
Nc1nc(O)c2nn(-c3cccc(C(=O)NCc4ccc5c(c4)CCO5)c3)nc2n1	550
